Values after ≈ are worked out from the molar mass of the structure shown.
What was measured:
Assay type in all cases: functional
Streptococcus pneumoniae [1] = assay: Antimicrobial activity against penicillin-susceptible Streptococcus pneumoniae by agar dilution method
Streptococcus pneumoniae [2] = assay: Antimicrobial activity against penicillin-intermediate Streptococcus pneumoniae by agar dilution method
Streptococcus pneumoniae [3] = assay: Antimicrobial activity against penicillin-resistant Streptococcus pneumoniae by agar dilution method
In short: (§1)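 Agar dilution MIC on Mueller-Hinton agar with 5% sheep blood, inocula 10^4 CFU/spot; amoxicillin-clavulanate combined 1:2; S. pneumoniae ATCC 49619 quality control each run.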

Streptococcus pneumoniae [4] = assay: Antimicrobial activity against Streptococcus pneumoniae 19A by agar dilution method; in short: as §1
Streptococcus pneumoniae [5] = assay: Antimicrobial activity against Streptococcus pneumoniae 1 by time-kill analysis
In short: (§2)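 Time-kill in cation-adjusted Mueller-Hinton broth with 5% lysed horse blood; inocula 5 × 105 to 5 × 10^6 CFU/ml; drugs at MIC, 2× and 4× MIC; 35°C shaking water bath; viable counts at 0, 3, 6, 12 and 24 h. Bactericidal if ≥3 log10 CFU/ml (99.9%) reduction from original inoculum; 90% and 99% killing also scored.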

Streptococcus pneumoniae [6] = assay: Antimicrobial activity against Streptococcus pneumoniae 2 by time-kill analysis
In short: as §2, with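 “12,” for “12 and”, “=” for “if”, “drop” for “reduction”, “90%/99%/99.9%” for “90% and 99%”, “scored per strain.” for “also scored.”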

Streptococcus pneumoniae [7] = assay: Antimicrobial activity against Streptococcus pneumoniae 3 by time-kill analysis
In short: as §2, with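 “12,” for “12 and”, “=” for “if”, “drop” for “reduction”, “90%/99%/99.9%” for “90% and 99%”, “scored per strain.” for “also scored.”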

Streptococcus pneumoniae [8] = assay: Antimicrobial activity against Streptococcus pneumoniae 4 by time-kill analysis
In short: as §2, with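 “12,” for “12 and”, “=” for “if”, “drop” for “reduction”, “90%/99%/99.9%” for “90% and 99%”, “scored per strain.” for “also scored.”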

Streptococcus pneumoniae [9] = assay: Antimicrobial activity against Streptococcus pneumoniae 5 by time-kill analysis; in short: as §2
Streptococcus pneumoniae [10] = assay: Antimicrobial activity against Streptococcus pneumoniae 6 by time-kill analysis
In short: as §2, with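 “12,” for “12 and”, “=” for “if”, “drop” for “reduction”, “90%/99%/99.9%” for “90% and 99%”, “scored per strain.” for “also scored.”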

Streptococcus pneumoniae [11] = assay: Antimicrobial activity against Streptococcus pneumoniae 7 by time-kill analysis
In short: as §2, with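 “12,” for “12 and”, “=” for “if”, “drop” for “reduction”, “90%/99%/99.9%” for “90% and 99%”, “scored per strain.” for “also scored.”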

Streptococcus pneumoniae [12] = assay: Antimicrobial activity against Streptococcus pneumoniae 8 by time-kill analysis
In short: as §2, with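 “12,” for “12 and”, “=” for “if”, “drop” for “reduction”, “90%/99%/99.9%” for “90% and 99%”, “scored per strain.” for “also scored.”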

Streptococcus pneumoniae [13] = assay: Antimicrobial activity against Streptococcus pneumoniae 9 by time-kill analysis; in short: as §2
Streptococcus pneumoniae [14] = assay: Antimicrobial activity against Streptococcus pneumoniae 10 by time-kill analysis
In short: as §2, with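 “12,” for “12 and”, “=” for “if”, “drop” for “reduction”, “90%/99%/99.9%” for “90% and 99%”, “scored per strain.” for “also scored.”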

Streptococcus pneumoniae [15] = assay: Antimicrobial activity against Streptococcus pneumoniae 11 by time-kill analysis
In short: as §2, with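 “12,” for “12 and”, “=” for “if”, “drop” for “reduction”, “90%/99%/99.9%” for “90% and 99%”, “scored per strain.” for “also scored.”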

Streptococcus pneumoniae [16] = assay: Antimicrobial activity against Streptococcus pneumoniae 12 by time-kill analysis
In short: as §2, with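 “12,” for “12 and”, “=” for “if”, “drop” for “reduction”, “90%/99%/99.9%” for “90% and 99%”, “scored per strain.” for “also scored.”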

Streptococcus pneumoniae [17] = assay: Antimicrobial activity against Streptococcus pneumoniae isolate 24 by agar dilution method
Streptococcus pneumoniae [18] = assay: Antimicrobial activity against Streptococcus pneumoniae isolate 33 by agar dilution method; in short: as §1
Streptococcus pneumoniae [19] = assay: Antimicrobial activity against Streptococcus pneumoniae isolate 37 by agar dilution method; in short: as §1
Streptococcus pneumoniae [20] = assay: Antimicrobial activity against Streptococcus pneumoniae isolate 1055 by agar dilution method
Streptococcus pneumoniae [21] = assay: Antimicrobial activity against Streptococcus pneumoniae isolate 1146 by agar dilution method; in short: as §1
Streptococcus pneumoniae [22] = assay: Antimicrobial activity against Streptococcus pneumoniae isolate 1147 by agar dilution method; in short: as §1
Streptococcus pneumoniae [23] = assay: Antimicrobial activity against Streptococcus pneumoniae isolate 1384 by agar dilution method; in short: as §1
Streptococcus pneumoniae [24] = assay: Antimicrobial activity against Streptococcus pneumoniae isolate 1394 by agar dilution method
Streptococcus pneumoniae [25] = assay: Antimicrobial activity against Streptococcus pneumoniae isolate 1397 by agar dilution method; in short: as §1
Streptococcus pneumoniae [26] = assay: Antimicrobial activity against Streptococcus pneumoniae isolate 1424 by agar dilution method; in short: as §1
Streptococcus pneumoniae [27] = assay: Antimicrobial activity against Streptococcus pneumoniae isolate 1564 by agar dilution method
Streptococcus pneumoniae [28] = assay: Antimicrobial activity against Streptococcus pneumoniae isolate 2617 by agar dilution method; in short: as §1
Streptococcus pneumoniae [29] = assay: Antimicrobial activity against Streptococcus pneumoniae isolate 2686 by agar dilution method; in short: as §1
Streptococcus pneumoniae [30] = assay: Antimicrobial activity against Streptococcus pneumoniae isolate 2688 by agar dilution method; in short: as §1
Streptococcus pneumoniae [31] = assay: Antimicrobial activity against Streptococcus pneumoniae isolate 2874 by agar dilution method; in short: as §1
Streptococcus pneumoniae [32] = assay: Antimicrobial activity against Streptococcus pneumoniae isolate 2880 by agar dilution method; in short: as §1
Streptococcus pneumoniae [33] = assay: Antimicrobial activity against Streptococcus pneumoniae isolate 3260 by agar dilution method
Streptococcus pneumoniae [34] = assay: Antimicrobial activity against Streptococcus pneumoniae isolate 3263 by agar dilution method
Streptococcus pneumoniae [35] = assay: Antimicrobial activity against Streptococcus pneumoniae isolate 3275 by agar dilution method; in short: as §1
Streptococcus pneumoniae [36] = assay: Antimicrobial activity against Streptococcus pneumoniae isolate 3282 by agar dilution method
Streptococcus pneumoniae [37] = assay: Antimicrobial activity against Streptococcus pneumoniae isolate 3346 by agar dilution method
Streptococcus pneumoniae [38] = assay: Antimicrobial activity against Streptococcus pneumoniae isolate 3374 by agar dilution method; in short: as §1
Streptococcus pneumoniae [39] = assay: Antimicrobial activity against Streptococcus pneumoniae isolate 3412 by agar dilution method; in short: as §1
Streptococcus pneumoniae [40] = assay: Antimicrobial activity against Streptococcus pneumoniae isolate 3455 by agar dilution method
Streptococcus pneumoniae [41] = assay: Antimicrobial activity against Streptococcus pneumoniae isolate 3458 by agar dilution method
Streptococcus pneumoniae [42] = assay: Antimicrobial activity against Streptococcus pneumoniae isolate 3481 by agar dilution method; in short: as §1
Streptococcus pneumoniae [43] = assay: Antimicrobial activity against Streptococcus pneumoniae isolate 3587 by agar dilution method
Streptococcus pneumoniae [44] = assay: Antimicrobial activity against Streptococcus pneumoniae isolate 3681 by agar dilution method; in short: as §1
Streptococcus pneumoniae [45] = assay: Antimicrobial activity against Streptococcus pneumoniae isolate 3791 by agar dilution method; in short: as §1
Streptococcus pneumoniae [46] = assay: Antimicrobial activity against Streptococcus pneumoniae isolate 4747 by agar dilution method; in short: as §1
Streptococcus pneumoniae [47] = assay: Antimicrobial activity against Streptococcus pneumoniae isolate 4755 by agar dilution method; in short: as §1

CO/N=C(\C(=O)N[C@@H]1C(=O)N2C(C(=O)O)=C(COC(N)=O)CS[C@H]12)c1ccco1 [CEFUROXIME]
MIC50 (Streptococcus pneumoniae [1]): 0.03 µg/mL (≈ 0.0707 µM) | MIC90 (Streptococcus pneumoniae [1]): 0.125 µg/mL (≈ 0.295 µM) | MIC50 (Streptococcus pneumoniae [2]): 0.25 µg/mL (≈ 0.589 µM) | MIC90 (Streptococcus pneumoniae [2]): 4 µg/mL (≈ 9.43 µM) | MIC50 (Streptococcus pneumoniae [3]): 4 µg/mL (≈ 9.43 µM) | MIC90 (Streptococcus pneumoniae [3]): 16 µg/mL (≈ 37.7 µM) | MIC50 (Streptococcus pneumoniae [4]): 8 µg/mL (≈ 18.9 µM) | MIC90 (Streptococcus pneumoniae [4]): 16 µg/mL (≈ 37.7 µM) | MIC (Streptococcus pneumoniae [5]): 0.03 µg/mL (≈ 0.0707 µM) | MIC (Streptococcus pneumoniae [6]): 0.016 µg/mL (≈ 0.0377 µM) | MIC (Streptococcus pneumoniae [7]): 1 µg/mL (≈ 2.36 µM) | MIC (Streptococcus pneumoniae [8]): 16 µg/mL (≈ 37.7 µM) | MIC (Streptococcus pneumoniae [9]): 16 µg/mL (≈ 37.7 µM) | MIC (Streptococcus pneumoniae [10]): 0.5 µg/mL (≈ 1.18 µM) | MIC (Streptococcus pneumoniae [11]): 4 µg/mL (≈ 9.43 µM) | MIC (Streptococcus pneumoniae [12]): 8 µg/mL (≈ 18.9 µM) | MIC (Streptococcus pneumoniae [13]): 0.25 µg/mL (≈ 0.589 µM) | MIC (Streptococcus pneumoniae [14]): 0.25 µg/mL (≈ 0.589 µM) | MIC (Streptococcus pneumoniae [15]): 4 µg/mL (≈ 9.43 µM) | MIC (Streptococcus pneumoniae [16]): 4 µg/mL (≈ 9.43 µM) | MIC (Streptococcus pneumoniae [17]): 2 µg/mL (≈ 4.71 µM) | MIC (Streptococcus pneumoniae [18]): 4 µg/mL (≈ 9.43 µM) | MIC (Streptococcus pneumoniae [19]): 4 µg/mL (≈ 9.43 µM) | MIC (Streptococcus pneumoniae [20]): 4 µg/mL (≈ 9.43 µM) | MIC (Streptococcus pneumoniae [21]): 8 µg/mL (≈ 18.9 µM) | MIC (Streptococcus pneumoniae [22]): 8 µg/mL (≈ 18.9 µM) | MIC (Streptococcus pneumoniae [23]): 4 µg/mL (≈ 9.43 µM) | MIC (Streptococcus pneumoniae [24]): 16 µg/mL (≈ 37.7 µM) | MIC (Streptococcus pneumoniae [25]): 8 µg/mL (≈ 18.9 µM) | MIC (Streptococcus pneumoniae [26]): 16 µg/mL (≈ 37.7 µM) | MIC (Streptococcus pneumoniae [27]): 64 µg/mL (≈ 151 µM) | MIC (Streptococcus pneumoniae [28]): 4 µg/mL (≈ 9.43 µM) | MIC (Streptococcus pneumoniae [29]): 16 µg/mL (≈ 37.7 µM) | MIC (Streptococcus pneumoniae [30]): 32 µg/mL (≈ 75.4 µM) | MIC (Streptococcus pneumoniae [31]): 8 µg/mL (≈ 18.9 µM) | MIC (Streptococcus pneumoniae [32]): 4 µg/mL (≈ 9.43 µM) | MIC (Streptococcus pneumoniae [33]): 4 µg/mL (≈ 9.43 µM) | MIC (Streptococcus pneumoniae [34]): 4 µg/mL (≈ 9.43 µM) | MIC (Streptococcus pneumoniae [35]): 2 µg/mL (≈ 4.71 µM) | MIC (Streptococcus pneumoniae [36]): 4 µg/mL (≈ 9.43 µM) | MIC (Streptococcus pneumoniae [37]): 4 µg/mL (≈ 9.43 µM) | MIC (Streptococcus pneumoniae [38]): 8 µg/mL (≈ 18.9 µM) | MIC (Streptococcus pneumoniae [39]): 4 µg/mL (≈ 9.43 µM) | MIC (Streptococcus pneumoniae [40]): 4 µg/mL (≈ 9.43 µM) | MIC (Streptococcus pneumoniae [41]): 8 µg/mL (≈ 18.9 µM) | MIC (Streptococcus pneumoniae [42]): 8 µg/mL (≈ 18.9 µM) | MIC (Streptococcus pneumoniae [43]): 8 µg/mL (≈ 18.9 µM) | MIC (Streptococcus pneumoniae [44]): 4 µg/mL (≈ 9.43 µM) | MIC (Streptococcus pneumoniae [45]): 8 µg/mL (≈ 18.9 µM) | MIC (Streptococcus pneumoniae [46]): 8 µg/mL (≈ 18.9 µM) | MIC (Streptococcus pneumoniae [47]): 8 µg/mL (≈ 18.9 µM)
